# From PubChem BioAssay
# Only some compounds are listed: those with a hit (about 3.5% of all), similar ones and a draw of the others.
# FLuc stim CS – FLuc activators, initial screening, artefact control for FLuc-dependent activation tests, biochemical, ATPlite luminescence | ATPlite luciferase biochemical, 10 min; 0 = ATP-free wells, 1 = DMSO control | Luciferin 4-monooxygenase (Photinus pyralis), P08659 | activation factor at 10 µM | 200,000 tested, under 10 active;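 active = luciferase activation factor, scaled between plate controls, of at least 2 with compound at 10 µM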
#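 System: luciferase plus luciferin reagent, cell-free; medium: PBS as buffer for the ATP substrate; dosing: test compounds dosed from 2 mM stocks in 100% DMSO; timing: 10 min post-reagent at room temperature; measured by: luminescence measurement of luciferase light output; evaluation: luciferase activation, seen as luminescence increase over controls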
# Pf gamet viab – late stage P. falciparum gametocyte viability inhibitors, primary screen, ATP luminescence, HTS; 150,000 tested, 0.065% active; AID 743093, 2013; P. falciparum stage V gametocytes, 24 h; inhibition, % at 10.9 µM;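 active = inhibition above the mean plus 3 SD of compounds within the control limits, set per campaign, cut at about 38% in these data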;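 note: 0% = DMSO wells and 100% = medium only without gametocytes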
# APP 5'UTR act – activators of APP 5'UTR luciferase reporter, primary screen, SH-SY5Y cells; SH-SY5Y APP 5'UTR luciferase reporter, luminescence; zero percent = DMSO vehicle wells; activation, % at 2 µM; 190,000 tested, 1% active;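 active = activation above a set limit, based on mean plus 3 SD of controls, cut at about 140% in these data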
# FLuc inh counter – firefly luciferase enzyme inhibitors, primary screen, artefact control for luciferase-based inhibitor screens, biochemical, luminescence, ATPLite; Luciferin 4-monooxygenase (Photinus pyralis), P08659; 10 min; inhibition, % at 10 µM; AID 1006, 2008; 200,000 tested, 1.5% active;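 active = inhibition above about 50% when tested at 10 µM, limit read from the data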
# NF-kB expr up – activators of NF-kB expression in neurons, primary screen, cell-based, HTS. 190,000 tested, 1.6% active. AID 1239, 2008. human neuronal cells, NF-kB reporter expression; active compounds read high. fold change at 12.5 µM; in the data active = fold change above about 3.3
# STAT1 act – STAT1 signaling activators, primary screen, cell-based, HTS, luciferase reporter | NIH 3T3 STAT1-luciferase reporter, IFN-gamma, luminescence; 100% = IFN-gamma alone, no compound | activation (% of control), % at 5.5 µM | 200,000 tested, 2.6% active;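 active = activation above the screen-wide mean activation plus 3 SD, cut at about 130% in these data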;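 note: raw ratio to IFN-gamma control signal so 100% means no change and 0% no light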
# The depositor's hits bear a star; · = no result given.
SMILES,FLuc stim CS,Pf gamet viab,APP 5'UTR act,FLuc inh counter,NF-kB expr up,STAT1 act
c1ccc(-c2noc(CCC3CCCC3)n2)cc1,0.9,-17,12,14,2.3,113
C=CCNC(=O)Cn1nnc(-c2ccc(-c3ccc(OC)cc3)cc2)n1,·,2,·,·,·,·
Cc1ccc(C(=O)N2CCN(C3c4cccc5cccc(c45)C3NS(=O)(=O)c3ccccc3)CC2)cc1 (stereo unspecified),1,·,0,-2,0.71,91
CCOC(=O)c1ccccc1N=Cc1c(O)c2ccccc2oc1=O,·,9,·,·,·,·
CCNc1nc(SC)nc(N(C#N)CC(=O)OC)n1,1.1,-12,23,-5,1.1,105
COc1ccc([C@H]2CC(=O)C=C(c3cccc(C(C)C)c3)C2)cc1OC,·,11,·,·,·,·
Cc1ccc(C(=O)N/N=C\c2ccccc2[N+](=O)[O-])cn1,0.2,10,43,78*,2,128
CCOc1ccc(C(=O)c2cc([N+](=O)[O-])ccc2N2CCOCC2)cc1,1.1,-3,-94,-6,3.6*,122
CCOc1ccc(C(=O)NCC(=O)OCC(=O)Nc2ccccc2OC)cc1,0.9,·,-7,13,0.92,101
CNC(=S)Nc1cc(C(=O)N2CCCC2)ccc1N1CCCC1,1,·,13,-2,1.1,94
Cn1c(SCC(=O)Nc2ccc3[nH]c(=O)[nH]c3c2)nnc1-c1ccc(F)cc1,·,-8,·,·,·,·
CSc1nc2c(c(=O)[nH]1)C(c1cccc(Br)c1)CC(=O)N2 (stereo unspecified),1.1,-20,-17,-7,1.1,87
Cc1ccc2c(Cl)c(C(=O)Nc3cc(C)on3)sc2c1,0.9,7,48,13,2.9,132*
COCCNC(=S)N/N=C(\C)c1ccccc1O,0.9,2,-79,10,15*,102
Oc1ccc(Br)cc1/C=N/N1CCCCC1,0.8,-5,54,23,4*,110
COc1ccccc1-c1nnc(-c2ccc(C)cc2)o1,·,-17,·,·,·,·
O=C(Cc1cccc2ccccc12)N/N=C/c1ccc(Sc2cccc3cccnc23)o1,1.1,·,-54,-6,0.7,97
Cc1cc(C)c2nc(N3CCCN(C(=O)c4cnccn4)CC3)c(C#N)cc2c1,1,-13,-4,-2,1.1,105
CC(C)c1ccc(/C=N/N2CCN(c3ccccn3)CC2)cc1,·,-7,·,·,·,·
CCOC(=O)c1sc(=NC(=O)c2ccccc2)n(C)c1C,0.3,-6,180*,68*,6.7*,138*
O=C(NCCc1cccs1)C1CC(c2ccc([N+](=O)[O-])cc2)=NO1 (stereo unspecified),0.8,·,62,24,2.3,144*
CC(C)C[C@@H](CC#N)N1CCN(Cc2ccccc2)CCC1=O,·,12,·,·,·,·
COC(=O)C(C)n1cnc2c(cnn2-c2ccc(Cl)cc2)c1=O (stereo unspecified),1,·,6,2,1.2,129*
Cc1ccc(C(=O)/C=C/c2ccccc2)o1,0.3,·,10,72*,1.5,88
Cc1nc(NC(=O)c2oc3ccccc3c2C)sc1C(=O)N(C)C,0.8,·,43,18,2.1,139*
SMILES,FLuc stim CS,Pf gamet viab,APP 5'UTR act,FLuc inh counter,NF-kB expr up,STAT1 act
Cc1ccnc2ccc(-c3nc4ccccc4o3)cc12,0.9,·,20,10,1.9,136*
COc1ccc(NC(=O)c2cc3ccccn3n2)cc1,0.2,·,149*,80*,6*,120
CCC(CC)c1nnc(NC(=O)c2ccc3ccccc3n2)s1,0.9,15,95,14,4.9*,152*
O=C(NCc1ccco1)c1sc2cc(F)ccc2c1Cl,0.9,·,22,13,1.7,111
CCOC(=O)c1ccc(NCc2nc3ccccc3n2C)cc1,0.7,·,85,30,2.9,139*
CCc1c(C)nc(N2CCN(c3ccc(Cl)cc3)CC2)[nH]c1=O,·,-3,·,·,·,·
Cn1c(=O)n(CCOc2ccc([N+](=O)[O-])cc2)c2ccccc21,·,20,·,·,·,·
Cc1nc2ccc(-c3nc4ccc(N)cc4[nH]3)cc2[nH]1,0.2,·,11,78*,0.7,78
